Hits are enriched below; roughly 12% of the tested compounds scored in any of these assays.
Lmaj promast = Leishmania major promastigote growth inhibition, primary screen | Leishmania major promastigotes, resazurin fluorescence viability | inhibition, % at 10 µM | 200,000 tested, 9% active | AID 1063, 2008; in the data active = inhibition above about 50%;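 also: promastigotes grown with compound for 44 hours at 28 °C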
WT yeast gro inh = growth inhibition of WT strain, primary screen, mitochondrial fusion inhibitor project, WT and mutant strains, chemical genetic; mitochondrial fusion phenotypic screen; inhibition, % at 10 µM; 190,000 tested, 2.1% active; AID 1362, 2008; in the data active = inhibition above about 58%; tested in S. cerevisiae
ABCB1 inh = ABCB1 efflux pump inhibitors, primary screen, cell-based, multiplex, flow cytometry, ABCG2 counter-screen | ATP-dependent translocase ABCB1 (Homo sapiens), P08183 | CCRF-Adr cells, JC-1 efflux | inhibition, % at 6.6 µM | 190,000 tested, 0.067% active | AID 1326, 2008; in the data active = inhibition above about 40%;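 also: 0% = vehicle and 100% = reference inhibitor; higher value means more JC-1 retained so stronger ABCB1 efflux block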
RAM network inh = inhibitors of the yeast RAM network, primary screen, dse1pr::URA3 reporter, 5-FOA selection; S. cerevisiae dse1pr::URA3 reporter, 5-FOA growth OD615, 2 d; analog-sensitive cbk1-as2 kinase mutant strain; inhibition, % at 50 µM; 190,000 tested, 1.8% active;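 active = inhibition above a set limit, 3 SD over mean compound inhibition, cut at about 8.4% in these data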;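 also: 0% = DMSO-only wells with no growth and 100% = 10 µM 1-NA-PP1 full growth; inhibition rescues growth on 5-FOA so higher OD means more RAM inhibition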
ABCG2 block = ABCG2 efflux pump inhibitors, primary screen, multiplex with ABCB1, IgMXP3 cells, flow cytometry | Broad substrate specificity ATP-binding cassette transporter ABCG2 (Homo sapiens), Q9UNQ0 | JC-1 efflux | inhibition, % at 6.6 µM | 190,000 tested, 0.1% active;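 active = inhibition above 80%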;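 also: 0% = DMSO and 100% = nicardipine control wells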
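Read-out basis: Efflux inhibition in percent versus controls | Test system: ABCG2 IgMXP3 and barcoded ABCB1 CCRF-Adr cell mix | Quantity: 3 million cells/mL in well | Schedule: 10 min at 25 °C | Control set: Nicardipine as high control, DMSO as low control | Reagent: JC-1 as fluorescent efflux pump substrate | Signal: Flow cytometry of retained JC-1 fluorescence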
* = called active by the depositor; . = not tested or not shown.

SMILES | Lmaj promast | WT yeast gro inh | ABCB1 inh | RAM network inh | ABCG2 block
O=C(Cc1c[nH]c2ccccc12)NCc1ccc(Cl)cc1 | 43 | -17 | 1 | 1 | 18
OCCCN=c1cc(-c2ccccc2)oc2ccc(Cl)cc12 | 100* | 9 | 0 | 1 | 1
CCOc1ccccc1CN(Cc1ccco1)S(=O)(=O)c1ccc(-n2cnnn2)c(OC)c1 | 69* | 41 | 3 | 7 | 4
O=S(=O)(c1ccc(Cl)cc1)N1CCN(C2CCCCCC2)CC1 | 90* | 17 | 2 | 1 | 6
COc1ccc(S(=O)(=O)Nc2ccc(-n3cccc3)cc2)cc1 | 15 | 4 | 0 | 2 | -1
C=CCN(CC=C)S(=O)(=O)c1ccc2nc(NC(=O)C3CCCO3)sc2c1 (centres undefined) | 68* | -8 | 1 | 2 | 2
CCCOC(=O)c1c(NC(=O)CSc2nc(-c3ccco3)cc(C(F)(F)F)n2)sc(C(=O)OC)c1C | 8 | 4 | . | 8.8* | .
COc1ccccc1N/C(=N/S(=O)(=O)c1ccc(C)cc1)c1ccc(Cl)cc1 | 100* | 22 | 2 | 5 | 36
CCCc1nc(SCc2cccnc2)c2c(=O)n(C)c(=O)n(C)c2n1 | 84* | 9 | 3 | 1 | 8
CCOc1cc(/C=N/O)ccc1OCc1ccc([N+](=O)[O-])cc1 | 58* | -2 | 2 | 6 | 35
Cc1cccc(C)c1OCCn1nc(C(=O)O)c2ccccc2c1=O | 2 | -12 | 2 | 10* | 33
CCN(CC)CCCCCOc1ccccc1OC | 37 | 0 | 0 | 0 | 0
CCCCN(C(=O)Cn1nnc2ccccc21)C(C(=O)NCCOC)c1cccs1 (centres undefined) | 2 | -17 | 1 | 1 | 8
CCN(CC)S(=O)(=O)c1cc(NC(=O)C(=O)c2c(-c3ccccc3)cc3ccccn23)ccc1C | 91* | 12 | 1 | 8 | 3
Oc1nc(Nc2ccc(Cl)cc2Cl)sc1/C=C1\C=Nc2ccccc21 | -10 | 83* | -1 | 7 | -10
Fc1cc(NCc2ccccc2)nc(NCc2ccccc2)n1 | 32 | 19 | 3 | 0 | 11
O=C(CNC(=O)c1ccc2c(c1)OCCO2)N/N=C/c1cccc(Br)c1 | 9 | 3 | 0 | 4 | 8
Cc1ccc(NC(=O)CSc2nnc(-c3cccs3)o2)cc1S(=O)(=O)N1CCCCC1 | -1 | -8 | -1 | 3 | 0
Cc1nnc(NC(=O)CSc2nc(C(C)C)nc3ccccc23)s1 | -3 | -7 | 1 | 5 | 2
Cc1sc(NC(=O)Cc2ccc3c(c2)OCO3)nc1-c1ccc2c(c1)CCN2C(=O)c1ccccc1F | 99* | 26 | . | 3 | 8
CSc1ccc(OC2CCN(Cc3ccccc3)CC2)cc1 | 94* | 63* | 1 | 1 | 2
N#Cc1cccc(NC(=O)C2SC(=Nc3ccccc3)C(C(=O)N3CCOCC3)=C2N)c1 (centres undefined) | 54* | -2 | 0 | 1 | 0
COc1cc2c(cc1OC)CN(c1nc(CN3CCOCC3)nc3sc4c(c13)CCCC4)CC2 | 32 | 15 | 3 | 1 | 15
Cc1cc(C)c(NC(=O)c2cc(C(=O)O)ccc2C(=O)O)c([N+](=O)[O-])c1 | -2 | 3 | 0 | 1 | 0
O=C(O)C(Cc1ccccc1)N1C(=O)/C(=C/c2ccccc2)SC1=S (centres undefined) | -4 | -21 | 0 | 5 | 0
SMILES | Lmaj promast | WT yeast gro inh | ABCB1 inh | RAM network inh | ABCG2 block
Cc1ccc(NC(=S)NCCN(C2CCCCC2)C2CCCC2)cc1 | 34 | 17 | 3 | 2 | 3
COc1cc(OC)c(C2C3=C(CCCC3=O)Nc3nc4ccccc4n32)cc1OC (centres undefined) | 99* | 4 | 0 | 4 | 0
COc1ccccc1NS(=O)(=O)c1cccc(C(=O)NN)c1 | -6 | 9 | 0 | -1 | -1
O=C1ON=C(c2ccccc2)/C1=C/c1cccnc1 | -2 | 9 | 0 | 0 | 0
N#Cc1nc(-c2ccco2)oc1NCc1cccnc1 | -1 | -6 | 0 | 1 | 3
NC(=O)CCC(NC(=O)c1ccc(Cl)cc1)C(=O)O (centres undefined) | 2 | -4 | 0 | 0 | 11

Screening data (PubChem BioAssay)
